Experimental data from ChEMBL document CHEMBL1133353, “Structural analogues of some highly active non-competitive AMPA antagonists” (Bioorg Med Chem Lett, 2000).

Legend:
Gallus gallus [1] = species on record: Gallus gallus; experiment: Compound was examined in vitro for inhibition of AMPA (5 uM) evoked spreading depression in isolated retina prepared from young chicken; type: functional
How it was run: (§1)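 Each compound was first screened at 20 µM in 6 retina preparations. Below 40% inhibition was recorded as IC50 >20 µM, and 40–60% as ~20 µM. Above 60%, IC50 was determined from 3–5 concentrations with 6 retinas per concentration.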

Mus musculus [2] = experiment: Decrease of spontaneous motor activity, ataxy, mild muscle relaxation was observed after the intraperitoneal administration of compound in mice; type: functional
Mus musculus [3] = experiment: Muscle relaxant activity of compound, administered intraperitoneally in mice was evaluated using inclined screen test; type: functional; details: ip
How it was run: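 Inclined screen test for muscle relaxation in mice, with compound given ip 30 min before testing; 10 mice per dose at 3–4 doses. ED50 was derived by the Litchfield–Wilcoxon method.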

Mus musculus [4] = experiment: Decrease of spontaneous motor activity, ataxy, mild muscle relaxation was observed after the peroral administration of compound in mice; type: functional
Mus musculus [5] = experiment: Anticonvulsant activity of compound, administered perorally in mice was evaluated using maximal electroshock seizure model; type: functional; details: po
How it was run: (§2)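 Mice were dosed orally 60 min before maximal electroshock, using 10 mice per dose at 3–4 doses. ED50 was calculated by the Litchfield–Wilcoxon method.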

Mus musculus [6] = experiment: Anticonvulsant activity of compound, administered perorally in mice was evaluated using maximal metrazole seizure model; type: functional; details: po
How it was run: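 Oral dosing in mice 60 min before 130 mg/kg metrazole ip, with lethality as the endpoint; 10 mice per dose at 3–4 doses. ED50 was obtained by the Litchfield–Wilcoxon method.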

Mus musculus [7] = experiment: Adynamia was observed after the intraperitoneal administration of compound in mice; type: functional
Mus musculus [8] = experiment: Adynamia was observed after the peroral administration of compound in mice; type: functional
Gallus gallus [9] = species on record: Gallus gallus; experiment: Compound was examined in vitro for inhibition of kainate (5 uM) evoked spreading depression in isolated retina prepared from young chicken; type: functional; how it was run: as §1
Rattus norvegicus [10] = species on record: Rattus norvegicus; experiment: (§3) Compound was tested for inhibition of whole cell current induced […]; type: functional
How it was run: (§4)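 Patch-clamp whole-cell currents evoked by 5 µM AMPA; inhibition reported as IC50 or as percent inhibition at 5 µM compound.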

Mus musculus [11] = experiment: Loss of righting reflex was observed after the intraperitoneal administration of compound in mice; type: functional
Mus musculus [12] = experiment: Loss of righting reflex was observed after the peroral administration of compound in mice; type: functional
Mus musculus [13] = experiment: No behavioral change was observed after the peroral administration of compound in mice; type: functional
Mus musculus [14] = experiment: No behavioral change was observed after the intraperitoneal administration of compound in mice; type: functional
Mus musculus [15] = experiment: Increase of spontaneous motor activity, ataxy, stereotypia, licking, muscle rigidity was observed after the peroral administration of compound in mice; type: functional
Mus musculus [16] = experiment: Anticonvulsant activity of compound, administered perorally in mice was evaluated using maximal electroshock seizure model; values ranges from (40.5-54.7); type: functional; details: po; how it was run: as §2
Mus musculus [17] = experiment: Increase of spontaneous motor activity, ataxy, stereotypia, licking, muscle rigidity was observed after the intraperitoneal administration of compound in mice; type: functional
Rattus norvegicus [18] = species on record: Rattus norvegicus; experiment: as §3; type: functional, cell-based; how it was run: as §4

SMILES | IC50 (Gallus gallus [1]) [µM] | ED50 (Mus musculus [3]) [mg/kg] | ED50 (Mus musculus [5]) [mg/kg] | ED50 (Mus musculus [6]) [mg/kg] | IC50 (Gallus gallus [9]) [µM] | Dose (Mus musculus [11]) [mg/kg] | Dose (Mus musculus [12]) [mg/kg] | further results
CC1CN(c2ccccn2)N=C(c2ccc(N)cc2)c2cc3c(cc21)OCO3 (stereo not drawn) | > 20 | > 200 | > 100 | – | – | – | – | Dose (Mus musculus [2]): 100 mg/kg; Dose (Mus musculus [4]): 200 mg/kg
CC(=O)N1CC(C)c2cc3c(cc2C(c2ccc(N)cc2)=N1)OCO3 (stereo not drawn) | 20 | 95.3 | 69.3 | 135 | 3.4 | – | – | Dose (Mus musculus [7]): 100 mg/kg; Dose (Mus musculus [8]): 200 mg/kg; Inhibition (Rattus norvegicus [10]): 54%
CNC(=O)N1CC(C)c2cc3c(cc2C(c2ccc(N)cc2)=N1)OCO3 (stereo not drawn) | 15.6 | 55.9 | 48.8 | 67.6 | 20 | 100 | 200 | Inhibition (Rattus norvegicus [10]): 52.7%
CC1CN(C(=O)C2CC2)N=C(c2ccc(N)cc2)c2cc3c(cc21)OCO3 (stereo not drawn) | > 20 | > 200 | > 100 | – | – | – | – | Dose (Mus musculus [13]): 200 mg/kg; Dose (Mus musculus [14]): 100 mg/kg
CCCCC(=O)N1CC(C)c2cc3c(cc2C(c2ccc(N)cc2)=N1)OCO3 (stereo not drawn) | > 20 | > 200 | > 100 | – | – | – | – | Dose (Mus musculus [13]): 200 mg/kg; Dose (Mus musculus [14]): 100 mg/kg
CC1CNN=C(c2ccc(N)cc2)c2cc3c(cc21)OCO3 (stereo not drawn) | – | 100 | – | – | – | – | – | Dose (Mus musculus [15]): 200 mg/kg; ED50 (Mus musculus [16]): 47.1 mg/kg; Dose (Mus musculus [17]): 100 mg/kg
CC(=O)N1N=C(c2ccc(N)cc2)c2cc3c(cc2C[C@H]1C)OCO3 [TALAMPANEL] | 1.7 | – | 8.6 | – | 2.6 | 100 | 200 | IC50 (Rattus norvegicus [18]): 2.5 µM
CC1=NN=C(c2ccc(N)cc2)c2cc3c(cc2C1)OCO3 [GYKI-52466] | 6.3 | – | 37.4 | 120 | 9.5 | 100 | 200 | IC50 (Rattus norvegicus [18]): 9.9 µM
